One compound from paper PMC10617274 (Therapeutic Advances in Infectious Disease, 2023) can be followed below.

In data set [1] the test system is L. amazonensis promastigotes. The experiment in a line: Susceptibility assay in promastigotes. To be noted: Leishmania amazonensis, 72 h, read-out: Promastigotes IC50 + SD. The data set is classed as cell-based, Leishmania amazonensis (MHOM/BR/77/LTB0016 strain).
Data set [2] in a line: Cytotoxicity in mouse peritoneal macrophages. The data set is classed as cell-based, BALB/c mice. To be noted: BALB/c, Macrophages CC50 + SD, resazurin. In outline:
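Peritoneal lavage cells from BALB/c mice, in RPMI + 10% heat-inactivated FBS, seeded at 3 × 10⁵ macrophages/mL, left to adhere 2 h at 33°C, 5% CO₂; non-adherent cells washed off with PBS. Test compound from 650 µM top, 8 serial 1:2.5 dilutions, quadruplicate, 48 h. Then 3 mM resazurin (stock), fluorescence after 4 h; CC50 by non-linear curve fit; at least three independent trials.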
For orientation: Resazurin is reduced to fluorescent resorufin, in cell work by metabolically active cells.

For `C[C@@H]1[C@H](O)[C@@H](C)/C=C/C=C/C=C/C=C/C=C/C=C/C=C/[C@H](O[C@@H]2O[C@H](C)[C@@H](O)[C@H](N)[C@@H]2O)C[C@@H]2O[C@](O)(C[C@@H](O)C[C@@H](O)[C@H](O)CC[C@@H](O)C[C@@H](O)CC(=O)O[C@H]1C)C[C@H](O)[C@H]2C(=O)O` [Amphotericin B], the 50% inhibitory concentration (IC50) (in general, the concentration that inhibits the measured activity by half) in data set [1] amounted to 30 ± 14 nM. The 50% cytotoxic concentration (CC50) (commonly the concentration that lowers cell viability or growth by half) at 48 h in data set [2] was found to be 5800 ± 500 nM.
